The values below come from ChEMBL document CHEMBL2034934, “Isodesacetyluvaricin, an Annonaceous acetogenin, specifically inhibits gene expression of cyclooxygenase-2” (J Nat Prod, 2012).

For series [1], the system named is A-431. As to the kind of experiment: Inhibition of CREB promoter activity in EGF-stimulated human A431 cells at 1 to 5 uM pretreated for 30 mins before EGF challenge measured after 3 hrs by luciferase reporter gene analysis. The format is cell-based. An outline of the steps:
(§1)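 A431 cells transiently transfected with 0.5 μg CRE-promoter plasmid pXC 80 (CREB) or NFAT-promoter luciferase plasmid. After 24 h, pretreated 30 min at 1 or 5 μM, then EGF 25 ng/mL for 3 h. Luciferase normalised to lysate protein.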

Series [2] concerns A-431. Nature of the series: Cytotoxicity against EGF-stimulated human A431 cells at 1 to 5 uM after 48 hrs by WST1 assay. The class given is cell-based. To be noted: a-431, 48 h. An outline of the steps: (§2)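 A431 cells serum-starved 24 h, pretreated 30 min at 1 or 5 μM, then EGF 25 ng/mL for 24 h or 48 h. WST-1 reagent 5–10 min at 37 °C; absorbance 450 nm, reference 600 nm.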
In general terms: Formazan colour is commonly taken as a measure of viable cells.

The subject of series [3] is A-431. As to the kind of experiment: Antiinflammatory activity in human A431 cells assessed as inhibition of EGF-stimulated COX1 mRNA level pretreated for 30 mins before EGF challenge measured after 3 hrs by RT-PCR analysis. The class given is functional, cell-based. The method, boiled down:
(§3)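 A431 cells serum-starved 24 h, pretreated 30 min at 0.1, 1 or 5 μM, then EGF 25 ng/mL for 3 h. Total RNA by Trizol, reverse-transcribed; COX-1 and COX-2 amplified by PCR (35 cycles: 94 °C 30 s, 58 °C 30 s, 72 °C 1 min). Products run on 2% agarose, ethidium bromide stained.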

The subject of series [4] is RAW264.7. As to the kind of experiment: Antiinflammatory activity in mouse RAW264.7 cells assessed as inhibition of LPS-stimulated COX2 expression pretreated for 30 mins before LPS challenge measured after 3 hrs by RT-PCR analysis. The format is functional, cell-based. The method, boiled down: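 Raw 264.7 mouse macrophages serum-starved 24 h, pretreated 30 min at 0.1, 1 or 5 μM, then LPS 10 μg/mL for 3 h. Total RNA by Trizol; COX-2 mRNA by RT-PCR (35 cycles), read on agarose gel with ethidium bromide.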

The subject of series [5] is A-431. As to the kind of experiment: Cytotoxicity against EGF-stimulated human A431 cells at 1 to 5 uM after 24 hrs by WST1 assay. The class given is cell-based. To be noted: a-431, 24 h. The method, boiled down:
as §2

For series [6], the system named is A-431. As to the kind of experiment: Antiinflammatory activity in human A431 cells assessed as reduction of EGF-stimulated COX2 protein expression pretreated with compound before EGF challenge measured by Western blotting analysis. The class given is functional, cell-based. The method, boiled down:
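A431 cells serum-starved, pretreated with compound, then EGF-stimulated. 40 μg lysate (RIPA) run on 12.5% SDS-PAGE, blotted to nitrocellulose. Probed 16 h at 4 °C with mouse anti-COX-2 (1:2000) and β-actin (1:20 000), anti-mouse IgG secondary, ECL detection.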
In general terms: A western blot detects proteins with antibodies after separation by electrophoresis.

Series [7] has as its system A-431. As to the kind of experiment: Inhibition of NFAT promoter activity in EGF-stimulated human A431 cells at 1 to 5 uM pretreated for 30 mins before EGF challenge measured after 3 hrs by luciferase reporter gene analysis. The class given is cell-based. An outline of the steps:
as §1
Background: Reporter assays use an easily measured gene product as a stand-in for the process of interest.

Series [8] has as its system A-431. Nature of the series: Antiinflammatory activity in human A431 cells assessed as reduction of EGF-stimulated COX2 promoter activity at 0.1 to 5 uM after 24 hrs by luciferase reporter gene assay. The format is functional, cell-based. An outline of the steps: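 A431 cells transiently transfected (Lipofectamine 2000) with 0.5 μg COX-2 promoter luciferase plasmid pXC 918 for 24 h. Then treated with compound and stimulated with EGF. Dual-luciferase read-out normalised to lysate protein; means ± SEM, Student's t-test.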

Series [9] concerns A-431. Nature of the series: Antiinflammatory activity in human A431 cells assessed as decrease in thapsigargin-induced calcium influx at 1 uM pretreated for 30 mins before thapsigargin challenge measured by fluorescence analysis. The class given is functional, cell-based. The method, boiled down:
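A431 cells on glass coverslips (24 or 48 h), loaded with 1 μM Fluo-4 at 37 °C for 20 min in the dark. Store-operated influx evoked by 2 μM thapsigargin; Fluo-4 read by time-lapse videomicroscopy; 15–20 cells pooled.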

The subject of series [10] is A-431. As to the kind of experiment: Antiinflammatory activity in human A431 cells assessed as inhibition of EGF-stimulated COX2 mRNA level pretreated for 30 mins before EGF challenge measured after 3 hrs by RT-PCR analysis. The class given is functional, cell-based. The method, boiled down:
as §3

Structures are written as SMILES. Activity calls are given as the source filed them. No cut-off for these calls is given here.

Take `CCCCCCCCCC[C@@H](O)[C@H]1CC[C@H]([C@H]2CC[C@H]([C@H](O)CCCCCCCCCCCCC3=C[C@H](C)OC3=O)O2)O1` [ISODESAACETYLUVARICIN]: the inhibition entry in series [1], in [4] and in series [7] was “Active” in each case. Further, the Activity entry is “Non-toxic” in series [2], “Non-toxic” in series [5] and “Dose-dependent effect” in series [6]. The inhibition entry in series [3] is “inactive”. Also, the outcome in [8] was Active. In addition, the outcome in series [9] was inactive. Further, in series [10], the inhibition result is “Dose-dependent effect”.
